Screening data deposited in PubChem by several laboratories.
MLLE-PAM2 inh: blocks PAM2 peptide binding to the PABP1 MLLE domain; GST-MLLE / FITC-PAM2 fluorescence polarization; inhibition, % at 20 µM; 0.36% of 360,000 active; AID 588489; in the data active = inhibition above about 35%, passing the limit was not always enough
Target sequence (P11940 whole entry, looked up, the tested form may be a part): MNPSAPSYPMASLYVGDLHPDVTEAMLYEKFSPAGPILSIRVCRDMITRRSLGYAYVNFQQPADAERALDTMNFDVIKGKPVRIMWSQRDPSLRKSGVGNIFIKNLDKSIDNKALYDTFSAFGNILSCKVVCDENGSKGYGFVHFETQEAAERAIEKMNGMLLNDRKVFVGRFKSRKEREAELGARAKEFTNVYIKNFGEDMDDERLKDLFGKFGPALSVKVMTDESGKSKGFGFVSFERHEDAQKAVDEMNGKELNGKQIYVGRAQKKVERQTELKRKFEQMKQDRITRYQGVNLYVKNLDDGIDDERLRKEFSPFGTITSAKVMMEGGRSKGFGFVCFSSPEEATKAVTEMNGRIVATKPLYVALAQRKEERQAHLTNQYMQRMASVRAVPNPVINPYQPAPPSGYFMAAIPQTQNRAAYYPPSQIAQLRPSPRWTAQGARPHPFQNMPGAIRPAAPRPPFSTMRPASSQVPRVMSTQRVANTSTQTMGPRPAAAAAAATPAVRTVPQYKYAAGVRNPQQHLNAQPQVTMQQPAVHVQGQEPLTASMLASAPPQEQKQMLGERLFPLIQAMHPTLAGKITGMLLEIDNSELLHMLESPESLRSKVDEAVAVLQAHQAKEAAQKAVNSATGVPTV
eIF4H inh: inhibitors of RNA binding by human eIF4H; eIF4H fluorescence polarization binding assay; 0.94% of 290,000 active; AID 2012; inhibition, % at 35 µM;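 also: calls also rest on retests at 20 µM and on dose response follow-up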
HCV core dimer: blocks dimerization of HCV core protein. TR-FRET GST/Flag-core106 dimerization, 1536-well. inhibition, % at 5 µM. 0.33% of 300,000 active;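 active = inhibition above the mean of all tested compounds plus 3 SD, set per screening campaign, cut at about 45% in these data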
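Material: Tagged HCV core106 pair (GST and Flag) | Amount: GST-core106 13.5 nM, Flag-core106 17 nM | Medium: KF-containing HEPES buffer, pH 7.45, DTT, CHAPS, BSA | Reagent: Eu donor and XL665 acceptor anti-tag antibodies | Schedule: 4 h at 22.5 °C | Technique: Time-resolved FRET, ex 340 nm, em 617 and 671 nm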
PABP FP inh: PABP-poly(A) binding inhibition; P11940; PABP-poly(A) RNA binding, fluorescence polarization; inhibition, % at 35 µM; 1% of 290,000 active; AID 2014;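 also: calls also rest on retests at 20 µM and on dose response follow-up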
DNA FID counter: displaces DNA intercalator in HCV helicase counter-screen | DNA fluorescent intercalator displacement, fluorescence | inhibition, % at 7.9 µM | 0.17% of 290,000 active | AID 1845; in the data active = inhibition above about 37%;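 also: higher means more ethidium bromide displaced from hairpin DNA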
HCV NS3 hel inh: HCV NS3 helicase inhibition | NS3 helicase DNA unwinding, Cy5 molecular beacon fluorescence | inhibition, % at 10.9 µM | 0.56% of 290,000 active | AID 1800;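 active = inhibition above the mean of all tested compounds plus 3 SD, set per campaign, cut at about 35% in these data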
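System: NS3 helicase fragment of HCV / Schedule: 1 h at 25 °C / Control set: DMSO alone as 0% and 110 µM thioflavine S as 100% / Reagent: Cy5/quencher beacon DNA duplex and ATP to start / Technique: Cy5 fluorescence / Replication: singlicate / Evaluation: % inhibition of end-to-start signal ratio versus controls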
A number is an active result; 0 = inactive; ? = inconclusive; - = no result given; + = active, no number; ! = a repeat was not active. Hits are enriched below; roughly 2% of the tested compounds scored in any of these assays. Unless noted, no rule for the calls is given here.

SMILES	MLLE-PAM2 inh	eIF4H inh	HCV core dimer	PABP FP inh	DNA FID counter	HCV NS3 hel inh
O=C1OC(Nc2cc(Br)cc3cccnc23)c2ccccc21 (stereo unspecified)	0	65	0	+	0	0
CC1(C)N=C(SCC(=O)Nc2ccccc2)C(c2ccc(Cl)cc2)=N1	44	0	0	0	0	0
Cc1ccc(CN2C(=O)c3ccccc3Sc3ccc(C(=O)NCCCN4CCOCC4)cc32)cc1	0	-	0	-	37.3	0
CCNC(=S)N1CCN(Cc2ccc3c(c2)OCO3)CC1	0	0	0	0	0	0
CC(=O)C(Sc1nccc(-c2cccs2)n1)C(C)=O	36.3	0	0	0	0	0
COc1cccc(S(=O)(=O)N2CCN(Cc3ccc4c(c3)OCO4)CC2)c1	0	0	0	0	0	0
COc1ccc(CCNC(=O)c2cc3c(=O)n4cccc(C)c4nc3n(CCCN3CCOCC3)c2=N)cc1	0	0	0	0	54	0
COc1cccc(C2=NN(C(=O)C3CC3)C(O)(C(F)(F)F)C2)c1 (stereo unspecified)	0	-	-	-	-	-
O=C(O)c1cccc(NC(=O)c2ccc3c(c2)C(=O)N(Cc2ccco2)C3=O)c1	0	62	0	0	0	0
C/C(=N\NC(=S)NCCc1ccccc1)c1ccc(Cl)cc1Cl	0	0	0	0	0	0
O=C(NC(=S)NCCO)c1cn(-c2ccccc2)nc1-c1ccccc1	50	0	0	0	0	0
COCCN(C(=O)CSc1ccc2c(c1)OCCO2)c1c(N)n(CC(C)C)c(=O)[nH]c1=O	42	-	-	-	-	-
O=C(CN1CCOCC1)NNc1c2ccccc2nc2ccccc12	0	0	0	0	0	0
Oc1ccccc1C=NNC(=S)NC1CC2C=CC1C2 (stereo unspecified)	0	-	-	-	-	-
COc1cc(CN2C[C@@H](CO)O[C@@H](n3cnc4c(NCC(C)C)ncnc43)C2)cc(OC)c1OC	0	-	-	-	-	-
Oc1ccc(/C=N/Nc2ccc(Cl)nn2)c(O)c1O	0	80	0	55	0	0
CC(C)CNc1ncnc2c1ncn2[C@H]1CN(Cc2ccc(-c3ccccc3)cc2)C[C@@H](CO)O1	0	-	-	-	-	-
N=c1sccn1CC(=O)NC(c1ccccc1)c1ccccc1	0	1.1	0	0	0	0
Cc1ccc2c(c1C)NC(C(=O)O)C1CC=CC21 (stereo unspecified)	0	94	71	72	-	-
CC(C)Cc1nnc(NC(=O)c2cc3c(s2)CCC3)s1	0	54	0	0	0	0
CCOc1ccccc1-c1nc(-c2cc3ccccc3nc2OC)no1	0	54	0	0	0	0
CN(C(=O)CSc1nc2[nH]ncc2c(=O)[nH]1)c1ccccc1	0	-	0	-	-	-
CCOc1ccccc1N1CCN(c2nc3ccccc3nc2C(C#N)C(=O)OC)CC1 (stereo unspecified)	0	0	0	0	0	0
CN1CCN(c2ccccc2NC(=O)c2ccc(-c3cccc([N+](=O)[O-])c3)o2)CC1	0	0	0	0	0	0
O=C(NC1CCCCCC1)C(=S)NCCc1ccccc1	44	0	0	0	0	0
SMILES	MLLE-PAM2 inh	eIF4H inh	HCV core dimer	PABP FP inh	DNA FID counter	HCV NS3 hel inh
CCCc1nc2c(=O)n(C)c(=O)[nH]c2n1C	0	53.4	0	58.6	0	0
COc1cccc(-c2cnc(C(O)c3ccc(F)c(C)c3)[nH]2)c1 (stereo unspecified)	0	-	-	-	-	-
CC1(C)c2ccccc2N2CCC(=O)NC21/C=C/c1ccco1 (stereo unspecified)	0	?	0	105	0	0
Cn1c(SCC(=O)Nc2sccc2C(N)=O)nc2ccccc2c1=O	0	-	-	-	-	-
Cn1ncc([N+](=O)[O-])c1C(=O)Nc1ccccc1C#N	0	-	-	-	-	-
O=C(O)c1ccccc1SC1CC(=O)N(c2ccc3c(c2)OCO3)C1=O (stereo unspecified)	37.6	0	0	0	0	0
COc1ccccc1Cc1c(-c2ccccc2)nc2c(C)cc(Br)cn12	0	-	-	-	-	-
CCOc1cc(/C=C2\C(=O)ON=C2c2ccccc2)cc(Br)c1O	0	?	0	?	0	0
O=C1CSC(=S)N1Nc1ccccc1	0	-	-	-	-	-
CN(C)CCCN(C(=O)c1ccc2c(c1)OCCO2)c1nc2ccc(Cl)cc2s1	0	0	0	0	40	0
Cc1ccc(S(=O)(=O)CCC(=O)NC2CCCCC2)cc1	0	-	-	-	-	-
CCOC(=O)C1(C)CCCN(C(=O)CCc2ccccc2)C1 (stereo unspecified)	0	-	-	-	-	-
CN(C)CCc1cc2c(c3c1ccc1ccccc13)OCO2	0	0	0	0	43.2	0
NC(=O)NC(=O)CC1S/C(=N/N=C2\CSC(=O)N2)NC1=O (stereo unspecified)	43	0	0	0	0	0
Cc1c(C(=O)NC2CC(C)(C)NC(C)(C)C2)oc2c(Cl)cccc12	0	-	-	-	-	-
Fc1ccc(NC(=S)N2CCCC(c3ccccc3)=N2)cc1	0	54	0	+	0	0
O=C(CSc1nnc(-c2ccco2)n1Cc1ccccc1)NCc1ccccc1	0	0	0	?	0	0
CCC12CCCN3CCC4(C(=C(C(=O)OC)C1)Nc1ccccc14)C32 (stereo unspecified)	0	0	-	57	0	0
CSc1ccc(CN(C)C(=O)c2cccc(S(=O)(=O)NCc3ccccc3)c2)cc1	0	0	0	57.0	0	0
O=S(=O)(c1ccc(=S)[nH]c1)N1CCCCCC1	0	-	-	-	-	-
O=C(O)C1Nc2c(C(F)(F)F)ccc(Cl)c2C2C=CCC12 (stereo unspecified)	0	0	0	0	0	0
CC(=O)Nc1ccc(NC(=O)Oc2ccccc2)cc1	0	0	0	0	0	0
O=C1N[C@@H](Cc2cn(S(=O)(=O)c3c(F)c(F)c(F)c(F)c3F)c3ccccc23)C(=O)N[C@H]1Cc1ccccc1	-	-	49	-	-	-
CCCCn1c(=O)[nH]c(=O)c2c1nc(-c1ccc(C#N)cc1)n2C1CCCC1	0	0	57.9	0	0	0
O=C(CSc1ccccn1)Nc1ccccc1F	0	0	0	0	0	0
O=C(CN1CCCc2ccccc21)NC(=O)NC1CCCCC1	0	0	0	0	0	0
O=C(O)c1ccc(NC2=C(Cl)C(=O)c3ccccc3C2=O)cc1	47	0	0	0	0	0
CCN(CC)c1ccc2c(O)cc(=O)oc2c1	0	0	0	0	0	0
CC(C(=O)O)N1C(=O)/C(=C/c2cccn2C)SC1=S (stereo unspecified)	0	0	0	+	0	0
